Measurements published in article PMC4749511 (Bioorganic & medicinal chemistry, 2015).
“Also recorded” adds a separate entry of the source.

biological target: T1, human Rce1 (HsRce1) (Homo sapiens, UniProt Q9Y256); experiment: In vitro fluorescence-based CaaX proteolysis assay; type: biochemical; settings: single-point, 10 μM
T1 sequence (Q9Y256 1-329): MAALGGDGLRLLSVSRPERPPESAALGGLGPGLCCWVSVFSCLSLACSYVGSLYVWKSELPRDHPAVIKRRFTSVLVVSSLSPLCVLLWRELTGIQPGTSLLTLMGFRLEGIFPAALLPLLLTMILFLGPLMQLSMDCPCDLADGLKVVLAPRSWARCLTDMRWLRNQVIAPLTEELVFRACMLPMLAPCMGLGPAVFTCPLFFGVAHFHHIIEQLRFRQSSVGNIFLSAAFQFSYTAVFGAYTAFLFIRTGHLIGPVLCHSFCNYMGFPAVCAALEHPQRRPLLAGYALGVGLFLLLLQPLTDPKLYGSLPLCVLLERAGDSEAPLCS
Summary of the method: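 Membranes from yeast expressing HsRce1, in 200 mM Tris pH 7.5, 200 mM NaCl, 1 mg/mL BSA. Preincubated with test compound (from 50× DMSO stock) for 15 min at 30 °C in duplicate wells. Started with quenched ABZ-KSKTKC(farnesyl)QLIM at 20 μM final; membranes 0.25 mg/mL final. Fluorescence 320/420 nm read every 30-60 s for 60 min at 30 °C. Initial velocities expressed as % of DMSO control, normalised by trypsin (10 μg/mL) full digestion.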

Molecule	HsRce1 inhibition (in words)
CCOC(=O)c1ccc(NC(c2ccccc2)c2ccc(Br)cc2)cc1 (stereo not drawn) [Compound 49, Ethyl 4-(((4-bromophenyl)(phenyl)methyl)amino)benzoate]	relatively inactive
CCOC(=O)c1ccc(NC(c2ccc(Br)cc2)c2ccc(Br)cc2)cc1 [Compound 50, Ethyl 4-((bis(4-bromophenyl)methyl)amino)benzoate]	relatively inactive
O=[N+]([O-])c1ccc(C(Nc2ccccc2)c2ccc3cccnc3c2O)cc1 (stereo not drawn) [Compound 7, reference compound]	did not inhibit HsRce1 activity significantly
O=C(O)c1ccc(NC(c2ccccc2)c2ccc(Br)cc2)cc1 (stereo not drawn) [Compound 52, 4-(((4-Bromophenyl)(phenyl)methyl)amino) benzoic acid]	relatively inactive
CCOC(=O)c1ccc(NC(c2ccccc2)c2ccccc2)cc1 [Compound 48, Ethyl 4-(benzhydrylamino)benzoate]	Neither the ethyl ester 48 nor the acid derivative 51 showed any effect upon inhibition of the enzyme
c1ccc(NC(c2ccccc2)c2ccc3ccccc3c2)cc1 (stereo not drawn) [Compound 44, N-(naphthalen-2-yl(phenyl)methyl)aniline]	little inhibitory activity
Oc1c(C(Nc2ccccc2)c2c(F)cc(Br)cc2F)ccc2cccnc12 (stereo not drawn) [Compound 24, 7-((4-Bromo-2,6-difluorophenyl)(phenylamino)methyl)quinolin-8-ol]	no significant reduction in Rce1 activity
O=C(O)c1ccc(NC(c2ccc3cccnc3c2O)c2c(F)cc(Br)cc2F)cc1 (stereo not drawn) [Compound 25, 4-(((4-Bromo-2,6-difluorophenyl)(8-hydroxyquinolin-7-yl)methyl)amino)benzoic acid]	no significant reduction in Rce1 activity
Oc1c(C(Nc2ccccc2)c2ccccc2)cc(Br)c2ccccc12 (stereo not drawn) [Compound 33, 4-Bromo-2-(phenyl(phenylamino)methyl)naphthalen-1-ol]	retained inhibitory activity
C[C@@H](N[C@H](c1ccccc1)c1c(O)ccc2ccccc12)c1ccccc1 [Compound 47]	weaker inhibitors
O=C(O)c1ccc(NC(c2ccccn2)c2ccc3cccnc3c2O)cc1 (stereo not drawn) [Compound 15, 4-(((8-Hydroxyquinolin-7-yl)(pyridin-2-yl)methyl)amino)benzoic acid]	no significant reduction in Rce1 activity
O=C(O)c1ccc(NC(c2ccccc2)c2ccccc2)cc1 [Compound 51, 4-(Benzhydrylamino)benzoic acid]	inactive; also recorded: Neither the ethyl ester 48 nor the acid derivative 51 showed any effect upon inhibition of the enzyme
Methyl 4-(((8-methoxyquinolin-7-yl)(phenyl)methyl)amino)benzoate [Compound 32]	little inhibitory activity
c1ccc(NC(c2ccccc2)c2ccc3cccnc3c2)cc1 (stereo not drawn) [Compound 43, N-(Phenyl(quinolin-7-yl)methyl)aniline]	little inhibitory activity
O=C(O)c1ccc(NC(c2ccc(Br)cc2)c2ccc(Br)cc2)cc1 [Compound 53, 4-((bis(4-Bromophenyl)methyl)amino)benzoic acid]	relatively inactive
O=C(O)c1ccc(NC(c2cccnc2)c2ccc3cccnc3c2O)cc1 (stereo not drawn) [Compound 16, 4-(((8-Hydroxyquinolin-7-yl)(pyridin-3-yl)methyl)amino)benzoic acid]	no significant reduction in Rce1 activity
N#Cc1ccc(C(Nc2ccc(C(=O)O)cc2)c2ccc3cccnc3c2O)cc1 (stereo not drawn) [Compound 3, 4-(((4-Cyanophenyl)(8-hydroxyquinolin-7-yl)methyl)amino)benzoic acid]	did not inhibit HsRce1 activity significantly
Oc1ccc2ccccc2c1C(Nc1ccccc1)c1ccccc1 (stereo not drawn) [Compound 34, 1-(Phenyl(phenylamino)methyl)naphthalen-2-ol]	weaker inhibitors
Oc1c(CNc2ccccc2)ccc2cccnc12 [Compound 20, 7-((Phenylamino)methyl)quinolin-8-ol]	no significant effect on Rce1 proteolysis activity
Oc1ccc2ccc(O)c(C(Nc3ccccc3)c3ccccc3)c2c1 (stereo not drawn) [Compound 35, 1-(Phenyl(phenylamino)methyl)naphthalene-2,7-diol]	weaker inhibitors
CCCCCCCCOc1ccc(C(Nc2ccccc2)c2ccc3cccnc3c2O)cc1 (stereo not drawn) [Compound 26, 7-((4-(Octyloxy)phenyl)(phenylamino)methyl)quinolin-8-ol]	did not inhibit HsRce1 activity significantly

test system: EGFP-H-Ras; experiment: EGFP-H-Ras plasma membrane localization by confocal microscopy; type: cell-based, human; settings: HCT-116 cells, FTI 2 μM, 20 hours
Summary of the method: (§1)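 HCT-116 cells (DMEM, 10% FBS, 1% NEAA, 37 °C, 5% CO2) seeded at 4 × 10^4 per glass-bottom well and transfected 24 h later with the EGFP-Ras plasmid (0.5 μg DNA per 1 μL TrueFect). Treated with FTI or DMSO vehicle for 20 h, then live confocal imaging (488 nm excitation, 500-600 nm emission), at least 40 cells per condition. Normalised (0-1) line-scan intensity across each cell; PM width 1 μm.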

Molecule	H-Ras PM association (percent of total fluorescence at the PM) [%]
CC[C@H](C)[C@@H](CO[C@@H](Cc1ccccc1)C(=O)N[C@@H](CCS(C)(=O)=O)C(=O)OC(C)C)NC[C@@H](N)CS [L744,832]	< 10

test system: EGFP-N-Ras; experiment: EGFP-N-Ras plasma membrane localization by confocal microscopy; type: cell-based, human; settings: HCT-116 cells, FTI 2 μM, 20 hours
Summary of the method: as §1

Molecule	N-Ras PM association (percent of total fluorescence at the PM) [%]
CC[C@H](C)[C@@H](CO[C@@H](Cc1ccccc1)C(=O)N[C@@H](CCS(C)(=O)=O)C(=O)OC(C)C)NC[C@@H](N)CS [L744,832]	< 10

test system: EGFP-K-Ras (K-Ras4b); experiment: EGFP-K-Ras plasma membrane localization by confocal microscopy; type: cell-based, human; settings: HCT-116 cells, FTI 2 μM, 20 hours
Summary of the method: as §1

Molecule	K-Ras PM association (percent of total fluorescence at the PM) [%]
CC[C@H](C)[C@@H](CO[C@@H](Cc1ccccc1)C(=O)N[C@@H](CCS(C)(=O)=O)C(=O)OC(C)C)NC[C@@H](N)CS [L744,832]	~35

same assay, conditions: HCT-116 cells, Rce1 inhibitor 25 μM, 20 hours

Molecule	K-Ras PM association (percent of total fluorescence at the PM)
O=C(O)c1ccc(NC(c2ccccc2)c2ccc3cccnc3c2O)cc1 (stereo not drawn) [Compound 1, 4-(((8-Hydroxyquinolin-7-yl)(phenyl)methyl)amino)benzoic acid]	more effective at mislocalizing K-Ras than the FTI
O=C(O)c1ccc(NC(c2ccc3cccnc3c2O)C2CCCCC2)cc1 (stereo not drawn) [Compound 17, 4-((Cyclohexyl(8-hydroxyquinolin-7-yl)methyl)amino)benzoic acid]	more effective at mislocalizing K-Ras than the FTI
O=C(O)c1ccc(NC(c2ccc(F)cc2)c2ccc3cccnc3c2O)cc1 (stereo not drawn) [Compound 6, 4-(((4-Fluorophenyl)(8-hydroxyquinolin-7-yl)methyl)amino)benzoic acid]	more effective at mislocalizing K-Ras than the FTI
Oc1c(C(Nc2ccccc2)c2ccccc2)ccc2cccnc12 (stereo not drawn) [Compound 2, 7-(Phenyl(phenylamino)methyl)quinolin-8-ol]	more effective at mislocalizing K-Ras than the FTI

biological target: rat FTase (Rattus norvegicus, UniProt Q02293+Q04631); experiment: Fluorescence-based FTase assay; type: biochemical; settings: tested at 10, 25 and 50 μM
Summary of the method: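 Rat FTase added in enzyme solution (62.5 nM FTase, Tris pH 7.5, ZnCl2, MgCl2, KCl, DTT, BSA) to start reaction. Wells held dansyl-GCVLS, FPP, DTT, Tris pH 7.5, MgCl2, ZnCl2, octyl-β-D-glucopyranoside and test compound in DMSO (12.5 μL DMSO per 250 μL). Fluorescence read at 340 nm excitation, 535 nm emission, every 40 s for 1 h. Rate from first 10 min converted to nM/s via νi = RP/ΔF.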

FTase activity inhibition (in words)	Molecule
not inhibited	O=C(O)c1cccc(NC(c2ccccc2)c2ccc3ccccc3c2O)c1 (stereo not drawn) [Compound 30, 3-(((1-Hydroxynaphthalen-2-yl)(phenyl)methyl)amino)benzoic acid]
not inhibited	O=C(O)c1ccc(NC(c2ccc(Br)cc2)c2ccc3cccnc3c2O)cc1 (stereo not drawn) [Compound 5, 4-(((4-Bromophenyl)(8-hydroxyquinolin-7-yl)methyl)amino)benzoic acid]
not inhibited	Oc1c(C(Nc2ccccc2)c2ccccc2)ccc2cccnc12 (stereo not drawn) [Compound 2, 7-(Phenyl(phenylamino)methyl)quinolin-8-ol]

biological target: T1, human Rce1 (HsRce1); experiment: not given; settings: read-out: HsRce1 IC50; in vitro proteolysis assay; cited from earlier work

Molecule	IC50 [µM]
O=C(O)c1ccc(NC(c2ccccc2)c2ccc3cccnc3c2O)cc1 (stereo not drawn) [Compound 1, 4-(((8-Hydroxyquinolin-7-yl)(phenyl)methyl)amino)benzoic acid]	9

test system: GFP-Ras2p reporter; experiment: not given; settings: yeast cells; cited from earlier work

Molecule	GFP-Ras2p reporter mislocalization (in words)
O=C(O)c1ccc(NC(c2ccccc2)c2ccc3cccnc3c2O)cc1 (stereo not drawn) [Compound 1, 4-(((8-Hydroxyquinolin-7-yl)(phenyl)methyl)amino)benzoic acid]	mislocalizes a GFP-Ras2p reporter
